Converted amounts (≈) assume the structure as drawn.
Test system: HDFn cells
Experiment: PrestoBlue cell viability assay, HDFn
Assay type: cell-based
Conditions: Homo sapiens, 96 h, read-out: IC50 (half maximal inhibitory concentration), HDFn
Outline: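 HDFn cells grown in DMEM with 10% FBS and 1X antibiotic-antimycotic (37°C, 5% CO2); seeded at 1×10^4 viable cells/well and attached overnight. Test compound (DMSO stock, 0.1% final DMSO) added in two-fold dilutions, 50–0.39 µg/mL final, for 4 days. PrestoBlue 2 h; absorbance 570 nm normalized to 600 nm. Untreated, Zeocin and media-only background wells. Triplicates; IC50 from dose-response curves.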

| Compound | IC50 |
| --- | --- |
| CC(C)=CCC/C(C)=C/CC/C(C)=C/CC/C=C(\C)CC/C=C(\C)CCC=C(C)C [Compound 3, squalene] | 0.1 µg/mL (≈ 0.243 µM) |
| CC1(C)CC[C@]2(C(=O)O)CC[C@]3(C)C(=CC[C@@H]4[C@@]5(C)CC[C@H](O)C(C)(C)[C@@H]5CC[C@]43C)[C@@H]2C1 [Compound 2, oleanolic acid] | 29.5 µg/mL (≈ 64.6 µM) |

Source: publication PMC5855380 (Pharmacognosy Research, 2018)
